Molecules are shown by their SMILES.

The series can be described thus: Toxicity liver stage against HepG2, at 10uM. To be noted: human, HepG2-A16-CD81EGFP cells; read-out: INHIBITION
Set-up: test concentration 10 uM, cell line HepG2-A16-CD81EGFP. Type of series: cell-based. In a few lines:
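Uninfected HepG2-A16-CD81EGFP cells, 3 × 10^3 per well, 1536-well, plated on prespotted compound at 10 μM final, parasite-free screening media added to match infected plates; puromycin 10 μM positive, DMSO 0.5% negative; run in parallel with 48 h PbLuc assay at 37 °C, 5% CO2; viability by CellTiter-Glo luminescence, normalized to controls.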
As to `N#Cc1ccc(N2CCCN(CC(=O)N3CCNC(=O)C3)CC2)cc1`, the cytotoxicity at 10 µM worked out at 5.27%.

Take `Cc1cnc(N2CCC[C@@H]3CN(CC(=O)N(C)C)C[C@@H]32)nc1`: the cytotoxicity at 10 µM stood at 11.4%. Turning to `O=C(c1ccco1)N1CC[C@@H]2[C@H]1CCC(=O)N2c1ccccc1`, the cytotoxicity at 10 µM is -110%. As for `O=C(O)c1ccccc1CN1CCOC(CCc2ccncn2)C1` (stereo unspecified), the cytotoxicity at 10 µM was -20.6%. As to `Cc1cc(C2CCCN2C(=O)c2csc(-c3cnn(C)c3)n2)on1` (stereo unspecified), the cytotoxicity at 10 µM turned out to be 15.6%.

`O=C(CN1CC(n2cccn2)C1)NCCCN1CCCC1=O`: the cytotoxicity at 10 µM was -29.9%. Regarding `O=C(CN1CCCC1Cn1cncn1)Nc1nncs1` (stereo unspecified), the cytotoxicity at 10 µM amounted to 5.05%. The figure for `O=C(CN1CCCNC1=O)N1CCCC(c2nccs2)C1` (stereo unspecified) is -12.5%; for `O=C(NCc1ccccn1)c1cnc(C2CCCN2)cn1` (stereo unspecified) it is 3.62%; for `O=C(Cc1ccccc1F)N1CCN(C(=O)c2cccc(F)c2)CC1` it is 7.7%. Regarding `Cc1nc(CO[C@H]2CN(Cc3cccs3)[C@@H]3COC[C@H]23)cs1`, the cytotoxicity at 10 µM is -2.19%. On to `CN(C)C1CCCN(C(=O)NCc2ccccc2-n2cccn2)C1` (stereo unspecified), for which the cytotoxicity at 10 µM was -4.14%. Turning to `Cc1cc(C)n(CC2CCCCN2CC(=O)Nc2nccs2)n1` (stereo unspecified), the cytotoxicity at 10 µM is 10.1%. The figure for `Cc1ccc(NC2CCN(C(=O)COCC3CC3)CC2)nn1` is 0.132%. Take `CCC(NC(=O)c1nn(C)cc1C(=O)O)c1ccc(C)cc1` (stereo unspecified): the cytotoxicity at 10 µM was -3.42%. To `COCc1ncc(-c2nccn2CCS(C)(=O)=O)cn1` belongs -17.2%; to `CCn1nnc2c1C(COC)CN(Cc1ccco1)C2` (stereo unspecified), 0.73%. On to `CCOCCN1CCN(CC(O)c2ccc(C(F)(F)F)cc2)CC1` (stereo unspecified), for which the cytotoxicity at 10 µM is -16.6%.

On to `Cc1cc(C)n(C2CCN(c3ncnc4c3CCNCC4)C2)n1` (stereo unspecified), for which the cytotoxicity at 10 µM worked out at 7.82%. As for `CSc1ccc(C(C(=O)O)N2CCC(CO)CC2)cc1` (stereo unspecified), the cytotoxicity at 10 µM was determined as 3.68%. As for `CCn1ccnc1CN(C)c1cc(C2CCCNC2)nc(C)n1` (stereo unspecified), the cytotoxicity at 10 µM is -2.48%. For `Cn1ncc2c1NC(=O)CC2c1ccc(O)cc1` (stereo unspecified), the cytotoxicity at 10 µM was found to be 24.3%. For the molecule `O=C(c1ccccn1)N1CCc2c(nc(-c3ccncc3)[nH]c2=O)C1`, the cytotoxicity at 10 µM was found to be 2.99%. The figure for `O=C(Nc1cccc(F)c1)C1=NOC2(CCNCC2)C1` is 5.19%; for `Cc1nn(C)c(Cl)c1C1CCCN1C(=O)CCNc1ncccn1` (stereo unspecified) it is -7.42%.

Turning to `COc1ccc(NC(=O)c2nc3ccccc3n(C)c2=O)cc1OC`, the cytotoxicity at 10 µM was -7.36%. Take `CCn1c(C)cc(C(=O)N2CCCC(n3nc(C)nc3C)C2)c1C` (stereo unspecified): the cytotoxicity at 10 µM is -11.4%. Take `Cn1cc(C(=O)NCC2CCN(C(=O)NC3CCCCC3)CC2)cn1`: the cytotoxicity at 10 µM was -4.92%. For the molecule `COc1ccc(C2CCCN2Cc2nc3c(cnn3C)c(=O)[nH]2)cc1` (stereo unspecified), the cytotoxicity at 10 µM is -9.77%. To `O=C1CC2(CCCCN2C(=O)c2ccoc2)CN1Cc1ccccc1` (stereo unspecified) belongs 6.35%; to `CC(Nc1ncnc2c1NC(=O)CN2)c1ccc2c(c1)OCO2` (stereo unspecified), 8.19%.

Take `CSc1nccn1-c1cccc(C(=O)NCCCN2CCOCC2)c1`: the cytotoxicity at 10 µM was -4.74%. To `CCCN(C)c1ncc2c(n1)N(C)CCN(CC1CC1)C2=O` belongs -5.69%.

As for `CCN1C(=O)CC(c2cccnc2)C12CCN(c1ncc(F)cn1)CC2` (stereo unspecified), the cytotoxicity at 10 µM is -8.59%. To `Cc1nc(CN2CCN(C(=O)CCC(=O)c3ccccc3)CC2)no1` belongs 3.7%; to `COc1ccc(N2CCN(C(=O)C3[C@H]4CNC[C@@H]34)CC2(C)C)cc1` (stereo partly specified), 12.1%.

With `CCCc1cncnc1N1CCC2(CCC(=O)N(CCCO)C2)CC1`, the cytotoxicity at 10 µM is 2.8%. In the case of `Cn1cc(CN2CC[C@@H]3[C@@H](CCC(=O)N3CCC3=CCCCC3)C2)cn1`, the cytotoxicity at 10 µM was -8.68%.

`CCn1ccc(NC(=O)C2CCC(=O)N2Cc2ccc(C)o2)n1` (stereo unspecified): the cytotoxicity at 10 µM stood at 6.17%. As to `c1ccc(CCCn2cc(-c3nc(CN4CCOCC4)no3)nn2)cc1`, the cytotoxicity at 10 µM was found to be 2.14%. On to `CC(C)C(NC(=O)c1cnc(N2CCOCC2)nc1)c1cccs1` (stereo unspecified), for which the cytotoxicity at 10 µM was determined as 9.71%. Turning to `Cc1ccc(C(C(=O)N(C)CCc2cn[nH]c2)N(C)C)cc1` (stereo unspecified), the cytotoxicity at 10 µM was 0.0341%. As for `CSCCCN1CCCC(Cn2ccnc2)C1` (stereo unspecified), the cytotoxicity at 10 µM is 5.07%. Regarding `Cc1ccc2c(c1)c(C)cc(=O)n2CC(=O)O`, the cytotoxicity at 10 µM amounted to 3.1%.

As for `COCCOCC(=O)Nc1ccccc1F`, the cytotoxicity at 10 µM was found to be 14.7%.

Turning to `COc1ccc(C(=O)Nc2nncs2)cn1`, the cytotoxicity at 10 µM is -11.9%.

With `CN(CC(F)(F)F)C(=O)Cn1cc(NC(=O)C(C)(C)C)cn1`, the cytotoxicity at 10 µM came out at 3.04%.

Turning to `CN(C)c1cccc(C(=O)N2CCCSCC2CN2CCCC2)c1` (stereo unspecified), the cytotoxicity at 10 µM worked out at 7.03%. Take `COCCCOc1ccc(C(=O)N(C)CCC(C)C)cn1`: the cytotoxicity at 10 µM turned out to be 6.19%. As to `CCS(=O)(=O)N1CC[C@@H]2[C@H](CC1)N(Cc1cccc(C)n1)CCS2(=O)=O`, the cytotoxicity at 10 µM is -3.98%. As for `Cc1cc(C)c2c(N3CCN(C(=O)N(C)C)CC3)ncnc2n1`, the cytotoxicity at 10 µM was -1.18%.

As to `O=C(COC1CCCC1)NC(C(=O)Nc1cc[nH]n1)c1ccccc1` (stereo unspecified), the cytotoxicity at 10 µM is -10.7%. Consider `Cc1ccoc1C(=O)N1C[C@@H]2COC[C@]2(CNS(C)(=O)=O)C1`, for which the cytotoxicity at 10 µM is -1.14%.

Regarding `Cc1nc(C2CCCN(C(=O)c3cccc4c3OCCO4)C2)no1` (stereo unspecified), the cytotoxicity at 10 µM is -8.93%.

Take `COC(=O)C(C)N(Cc1cc(C)on1)C1CC1` (stereo unspecified): the cytotoxicity at 10 µM is 0.91%. As to `CN(C)c1ncc(CN2CCC(O)(c3ccccc3F)CC2)cn1`, the cytotoxicity at 10 µM is 2.4%. In the case of `CC(C)C(=O)N1CCC(c2nc(O)cc(-c3ccncc3)n2)CC1`, the cytotoxicity at 10 µM is -5.41%.

Take `CCCN(C(=O)c1csnn1)C1CCCN(Cc2ccccc2)C1` (stereo unspecified): the cytotoxicity at 10 µM is -4.38%. The figure for `CCC(C(=O)NCc1ccn(-c2ccc(F)cc2)n1)N1CCCC1=O` (stereo unspecified) is -5.63%. The figure for `Cc1cnc(NC(=O)c2csc(NCC(C)C)n2)s1` is 34.4%; for `CCC[C@H]1CN(S(C)(=O)=O)C[C@@H]1NC(=O)CCOCC` it is 0.224%. Take `CCOCCCn1c(NC(=O)c2cnc(C)cn2)nc2ccccc21`: the cytotoxicity at 10 µM was -18.7%. With `COC(=O)N1CCc2ccccc2C1C(=O)NCc1ccncc1` (stereo unspecified), the cytotoxicity at 10 µM was -4.83%. Consider `CC(C)COC(=O)N1CCCN(C(C)c2nc(C(C)C)no2)CC1` (stereo unspecified), for which the cytotoxicity at 10 µM was determined as 6.85%.

For `CN(Cc1noc(C2CC2)n1)C1CCN(Cc2cccc(F)c2F)C1` (stereo unspecified), the cytotoxicity at 10 µM was -13%.

With `CCCN1CCN(Cc2nc3ccccc3[nH]2)[C@H]2CS(=O)(=O)C[C@H]21`, the cytotoxicity at 10 µM was -137%.

With `Cc1cc(CN(C)C(=O)CN2CCCC2=O)no1`, the cytotoxicity at 10 µM turned out to be 3.05%. As for `CN(C)CC1(O)CCCN(Cc2cnc(-c3ccco3)nc2)CC1` (stereo unspecified), the cytotoxicity at 10 µM is -8.58%. Turning to `CCN(Cc1nc2c(cnn2C)c(=O)[nH]1)Cc1ccccc1C`, the cytotoxicity at 10 µM was -10.2%. As to `CCc1nc(CCNc2ccc(S(N)(=O)=O)cc2C#N)cs1`, the cytotoxicity at 10 µM was -54.6%. Take `O=C1OCCCN1Cc1nc(-c2ccncc2)no1`: the cytotoxicity at 10 µM is 6.77%. Turning to `CCc1ncc(C(=O)NCC2CCN(Cc3ccncc3)CC2)cn1`, the cytotoxicity at 10 µM was 8.12%.

As for `COc1cc(CNCc2c(C)nn(C)c2N(C)C)ccc1OCCO`, the cytotoxicity at 10 µM is -7.59%. Consider `CN1[C@H](CN2CCCC2)C[C@@H]2CN(Cc3ccoc3)CC[C@@H]21`, for which the cytotoxicity at 10 µM was -160%.

`Cc1cnc(-c2nc(C3CCN(C(=O)Cc4ccsc4)CC3)no2)cn1`: the cytotoxicity at 10 µM was -29.5%. With `CNC(=O)CCNC(=O)c1cc(C)n(-c2cccc(OC)c2)c1C`, the cytotoxicity at 10 µM is -10.2%.

`Cc1nc(C2CCCN(S(C)(=O)=O)C2)sc1Br` (stereo unspecified): the cytotoxicity at 10 µM was -10.3%. As to `CC(=O)c1nn(-c2cccc(Cl)c2)c(C)c1C(C)=O`, the cytotoxicity at 10 µM is -3.55%. For `CNC(=O)CN1CC[C@H]2CN(C(=O)c3cccn3C)C[C@H]2C1`, the cytotoxicity at 10 µM worked out at 2.31%. Consider `CN1C(=O)CO[C@H]2CCN(C(=O)Cc3ccc4c(c3)CCCC4)CC[C@@H]21`, for which the cytotoxicity at 10 µM amounted to 4.45%. Regarding `c1ccc(-n2nnnc2CNCc2ccc3c(c2)OCCO3)cc1`, the cytotoxicity at 10 µM stood at 9.35%. To `Cc1cccc(CN2CCOC3(CCCN(CC(=O)N(C)C)C3)C2)n1` (stereo unspecified) belongs -106%; to `CC(C)COC(C)C(=O)NCc1ccccc1Cn1ccnc1` (stereo unspecified), 4.9%; to `Cc1oc(C(=O)Nc2ccccc2F)cc1S(N)(=O)=O`, -1.07%. The figure for `COCCN(Cc1ccc(C)cc1)Cc1c[nH]cn1` is -42.3%; for `C[C@@H]1CN(C2CCN(c3ccccc3)CC2)CC[C@@]1(O)C1CCOCC1` it is -10.6%; for `COc1ccccc1[C@@H]1CN(Cc2cnc(N(C)C)nc2)C[C@H]1C(=O)O` it is -3.89%.

As for `O[C@@H]1C[C@@H](c2nc(-c3ccccc3)no2)N(C2CCOCC2)C1`, the cytotoxicity at 10 µM is -1.83%.

With `Cc1nn(C)c(Cl)c1C1CCCN1CC(=O)NC1CCCC1` (stereo unspecified), the cytotoxicity at 10 µM was -3.78%. Regarding `CCN1C[C@@H](C(=O)O)[C@H](c2cccc(OC)c2)C1`, the cytotoxicity at 10 µM was -19%. On to `NC(=O)CC1CCN(CC(O)c2ccc(Br)cc2)CC1` (stereo unspecified), for which the cytotoxicity at 10 µM is -7.74%.

`O=C(CN1CCN(c2ncnc3c2CCNCC3)CC1)N1CCCCC1`: the cytotoxicity at 10 µM worked out at 6.63%. Consider `COc1ccccc1C(O)Cn1cc(C(=O)NCC2CC2)nn1` (stereo unspecified), for which the cytotoxicity at 10 µM was -2.62%. As to `O=S(=O)(N1CCOCC1)N1CCCC(c2ccccn2)C1` (stereo unspecified), the cytotoxicity at 10 µM amounted to 2.23%. The figure for `CS(=O)(=O)N1CCC(CNC(=O)C2CCCC2)CC1` is 1.2%; for `Cc1nnc(NC(=O)NCCCN2CCC(C(N)=O)CC2)s1` it is 5.61%.

The values above are taken from ChEMBL document CHEMBL4513216, “Probing the Open Global Health Chemical Diversity Library for Multistage-Active Starting Points for Next-Generation Antimalarials” (ACS Infect Dis, 2020).
